Test results taken from ChEMBL document CHEMBL1123816, “Synthesis and antidepressant properties of novel 2-substituted 4,5-dihydro-1H-imidazole derivatives” (J Med Chem, 1987).
Active and inactive are the calls of the source. No cut-off for these calls is given here.

How the values were obtained:
[1] = target: T1, Adrenergic receptor alpha-2 (Rattus norvegicus, UniProt P22086+P19328+P22909); assay: Ability to displace [3H]clonidine from alpha-2 adrenergic receptor in rat brain homogenates in vitro; format: tissue-based
T1 sequence (P22086 whole entry): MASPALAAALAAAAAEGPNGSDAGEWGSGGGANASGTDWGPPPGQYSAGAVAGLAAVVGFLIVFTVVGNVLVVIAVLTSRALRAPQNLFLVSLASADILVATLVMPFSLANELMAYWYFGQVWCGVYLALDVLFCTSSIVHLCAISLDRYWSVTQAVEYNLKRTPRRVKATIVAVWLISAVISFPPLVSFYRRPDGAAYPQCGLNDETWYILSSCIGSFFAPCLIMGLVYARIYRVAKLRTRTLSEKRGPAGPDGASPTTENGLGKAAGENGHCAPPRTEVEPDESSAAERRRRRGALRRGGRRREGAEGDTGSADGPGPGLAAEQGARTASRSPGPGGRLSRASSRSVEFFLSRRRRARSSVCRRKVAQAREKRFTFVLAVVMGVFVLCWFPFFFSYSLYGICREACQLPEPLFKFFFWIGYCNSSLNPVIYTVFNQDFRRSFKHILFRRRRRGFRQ
T1 sequence (P19328 whole entry): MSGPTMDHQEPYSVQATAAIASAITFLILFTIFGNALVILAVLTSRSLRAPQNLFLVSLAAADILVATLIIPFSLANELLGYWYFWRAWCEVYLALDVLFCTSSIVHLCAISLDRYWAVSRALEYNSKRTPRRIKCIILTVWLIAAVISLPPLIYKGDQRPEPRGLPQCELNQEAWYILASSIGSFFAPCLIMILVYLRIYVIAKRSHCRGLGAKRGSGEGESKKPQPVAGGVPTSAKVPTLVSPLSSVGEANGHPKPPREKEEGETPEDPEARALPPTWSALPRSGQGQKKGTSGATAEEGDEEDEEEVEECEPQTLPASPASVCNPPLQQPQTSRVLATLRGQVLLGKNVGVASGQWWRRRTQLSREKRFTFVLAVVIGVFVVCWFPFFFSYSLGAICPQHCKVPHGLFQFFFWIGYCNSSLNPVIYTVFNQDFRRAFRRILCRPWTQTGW
T1 sequence (P22909 whole entry): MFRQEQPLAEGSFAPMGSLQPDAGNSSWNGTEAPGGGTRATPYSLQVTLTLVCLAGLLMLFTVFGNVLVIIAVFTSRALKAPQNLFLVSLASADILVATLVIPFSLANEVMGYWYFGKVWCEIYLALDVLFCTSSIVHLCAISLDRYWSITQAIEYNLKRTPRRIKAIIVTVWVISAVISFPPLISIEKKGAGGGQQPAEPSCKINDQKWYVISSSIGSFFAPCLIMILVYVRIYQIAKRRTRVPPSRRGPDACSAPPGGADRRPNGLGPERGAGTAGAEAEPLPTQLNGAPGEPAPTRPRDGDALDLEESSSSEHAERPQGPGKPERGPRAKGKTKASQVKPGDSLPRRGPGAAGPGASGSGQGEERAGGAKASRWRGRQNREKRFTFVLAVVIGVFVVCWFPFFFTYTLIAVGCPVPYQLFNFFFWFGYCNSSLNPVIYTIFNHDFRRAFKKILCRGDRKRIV

[2] = target: T2, Adrenergic receptor alpha-2 (Rattus norvegicus) (UniProt P22086+P19328+P22909); assay: In vitro antagonistic activity against alpha-2 adrenergic receptor in isolated electrically stimulated rat vas deferens (clonidine-induced decrease in twitch height) at 500 uM concentration. IA is Inactive, no antagonism at 500 uM; format: functional
[3] = target: T1, Adrenergic receptor alpha-2; assay: In vitro antagonistic activity against alpha-2 adrenergic receptor in isolated electrically stimulated rat vas deferens (clonidine-induced decrease in twitch height); format: functional, tissue-based
Mus musculus [4] = assay: Effective dose required for inhibition of tetrabenazine-induced ptosis in mouse by peroral administration;Values ranges from: 1.8-9.3; format: functional; conditions: po
Rattus norvegicus [5] = species on record: Rattus norvegicus; assay: Inhibition of [3H]dopamine uptake into rat brain synaptosomes in vitro;Values ranges from: 0.09-0.18; format: functional
Outline: (§1)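 Male Sprague–Dawley rat (180–240 g) cortex (NE, 5-HT) or striatum (DA) crude P2 synaptosomes in 0.32 M sucrose. Preincubated 5 min at 25 °C with drug in Krebs–Ringer phosphate containing ascorbate, EDTA, nialamide; 0.1 μM final [3H]amine added for 5 min. Stopped by cold saline and GF/B filtration; nonspecific uptake at 4 °C. IC50 with 95% limits computed.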

Rattus norvegicus [6] = species on record: Rattus norvegicus; assay: Inhibition of [3H]norepinephrine uptake into rat brain synaptosomes in vitro;Values ranges from: 0.01-0.07; format: functional; outline: as §1
Rattus norvegicus [7] = species on record: Rattus norvegicus; assay: Inhibition of [3H]5-HT uptake into rat brain synaptosomes in vitro;Values ranges from: 0.14-0.22; format: functional; outline: as §1
Rattus norvegicus [8] = assay: Minimum effective dose required for inhibition of serotonin uptake was determined by PCA method in rat by peroral administration; format: functional; conditions: po, read-out: MED
Outline: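 Fasted male Sprague–Dawley rats (160–200 g) given test compound orally in water (10 mL/kg) 15 min before p-chloroamphetamine 3 mg/kg ip. Forebrain taken 3 h later, extracted in acidified butanol then heptane/0.1 N HCl. Serotonin in aqueous phase measured fluorometrically after o-phthalaldehyde condensation (excitation 360 nm). Minimum effective dose reported.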

[9] = target: T2, Adrenergic receptor alpha-2 (Rattus norvegicus); assay: In vitro antagonistic activity against alpha-2 adrenergic receptor in isolated electrically stimulated rat vas deferens (clonidine-induced decrease in twitch height)at 500 uM concentration. IA is Inactive, no antagonism at 500 uM; format: functional
Mus musculus [10] = assay: Effective dose required for inhibition of tetrabenazine-induced ptosis in mouse by peroral administration; format: functional; conditions: po
Outline: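 Swiss Webster mice; test compound in 0.9% NaCl (10 mL/kg) given po 30 min before ip tetrabenazine methanesulfonate (50 mg/kg, in 0.9% NaCl with moderate heating). Ptosis scored subjectively 30 min after tetrabenazine on a 0–4 scale (0 = complete eye closure, 4 = no closure). ED50 with 95% confidence limits from quantal dose–response analysis.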

Mus musculus [11] = assay: Effective dose required to antagonise clonidine-induced antinociception(ACA) in mouse by peroral administration;Values ranges from: 0.5-3.8; format: functional; conditions: po
Rattus norvegicus [12] = species on record: Rattus norvegicus; assay: Inhibition of [3H]dopamine uptake into rat brain synaptosomes in vitro; format: functional
Outline: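 Male Sprague–Dawley rat corpus striatum (180–240 g) homogenized in 0.32 M sucrose; P2 synaptosomes. Preincubated 5 min at 25 °C in modified Krebs–Ringer phosphate with ascorbic acid, EDTA and nialamide. Uptake run 5 min with 0.1 μM final [3H]dopamine, ended by cold saline and GF/B filtration. Nonspecific uptake measured at 4 °C. IC50 with 95% confidence limits.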

Rattus norvegicus [13] = species on record: Rattus norvegicus; assay: Inhibition of [3H]norepinephrine uptake into rat brain synaptosomes in vitro;Values ranges from: 8.6-21; format: functional
Outline: (§2)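 Male Sprague–Dawley rat cerebral cortex (180–240 g) homogenized in 0.32 M sucrose; crude P2 synaptosomes. Preincubated 5 min at 25 °C in modified Krebs–Ringer phosphate with ascorbic acid, EDTA and nialamide. Uptake run 5 min with 0.1 μM final [3H]-5-HT or [3H]NE, stopped by ice-cold saline and filtration. Nonspecific uptake taken at 4 °C. Scintillation counting; IC50 with 95% confidence limits.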

Rattus norvegicus [14] = species on record: Rattus norvegicus; assay: Inhibition of [3H]5-HT uptake into rat brain synaptosomes in vitro; format: functional; outline: as §2
[15] = target: T2, Adrenergic receptor alpha-2 (Rattus norvegicus); assay: In vitro antagonistic activity against alpha-2 adrenergic receptor in isolated electrically stimulated rat vas deferens (clonidine-induced decrease in twitch height) at 500 uM concentration;IA is Inactive, no antagonism at 500 uM; format: functional
[16] = target: T2, Adrenergic receptor alpha-2 (Rattus norvegicus); assay: In vitro antagonistic activity against alpha-2 adrenergic receptor in isolated electrically stimulated rat vas deferens (clonidine-induced decrease in twitch height) at 500 uM concentration.;IA is Inactive, no antagonism at 500 uM; format: functional

SMILES	Ki [1] [µM]	pA2 [3]	other results
CC1=C(CC2=NCC(C)N2)CCc2ccccc21.Cl (centres undefined)	> 0.8		pA2 [2]: inactive
Cc1c(CC2=NCCN2)ccc2ccccc12.Cl	0.0066	7.35	
C[C@@H]1c2ccccc2CC[C@@H]1CC1=NCCN1.Cl	0.135	7.22	
Cl.c1ccc2cc(CC3=NCCN3)ccc2c1	0.048	7.67	
CN(C)CCCN1c2ccccc2CCc2ccccc21 [IMIPRAMINE]			ED50 (Mus musculus [4]): 4.1 mg/kg; IC50 (Rattus norvegicus [5]): 0.13 µM; IC50 (Rattus norvegicus [6]): 0.03 µM; IC50 (Rattus norvegicus [7]): 0.18 µM; minimal effective dose (Rattus norvegicus [8]): 30 mg/kg
C1=C(CC2=NCCN2)Cc2ccccc21.Cl	0.076	7.19	
CC1=C(CC2=NCCN2C)CCc2ccccc21.Cl	0.436		pA2 [9]: inactive
CC1=C(CC2=NCCN2)Cc2ccccc21.Cl	0.0069	7.71	
CC(C1=Cc2ccccc2CC1)C1=NCCN1.Cl (centres undefined)	0.032	7.43	
c1ccc2c(c1)OCC(C1=NCCN1)O2 (centres undefined) [IDAZOXAN]			ED50 (Mus musculus [10]): > 30 mg/kg; ED50 (Mus musculus [11]): 1.3 mg/kg; IC50 (Rattus norvegicus [12]): > 30 µM; IC50 (Rattus norvegicus [13]): 13 µM; IC50 (Rattus norvegicus [14]): > 30 µM; minimal effective dose (Rattus norvegicus [8]): > 30 mg/kg
CCN1CCN=C1CC1=C(C)c2ccccc2CC1.Cl	0.548		pA2 [15]: inactive
CC1=C(Cc2ncc[nH]2)CCc2ccccc21	0.088	6.92	
C[C@H]1c2ccccc2CC[C@@H]1CC1=NCCN1.Cl	0.401		
CC1=C(CC2=NCCCN2)CCc2ccccc21.Cl	0.334		pA2 [16]: inactive
